Results published in ChEMBL document CHEMBL3526146, “In vitro and in vivo metabolism and pharmacokinetics of BMS-562086, a potent and orally bioavailable corticotropin-releasing factor-1 receptor antagonist” (Drug Metab Dispos, 2012).

Experiments:
[1] = Drug metabolism in human cryopreserved hepatocytes assessed as DPH-124921 metabolite level at 25 uM after 3 hrs by LC-MS/MS analysis; type: ADME, cell-based, Hepatocyte
Summary of the method: (§1)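 Hepatocytes checked for viability by trypan blue exclusion, then diluted in Krebs-Henseleit buffer to 1.0 × 10^6 cells/ml. Incubated in duplicate with 25 µM compound at 37°C for 3 h on an orbital shaker (80 rpm) under 95/5 O2/CO2. Negative control had no cells. Stopped with ice-cold acetonitrile, sonicated, centrifuged; supernatant analysed by LC/MS/MS.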

[2] = Drug metabolism in beagle dog hepatocytes assessed as BMS-572273 metabolite level at 25 uM after 3 hrs by LC-MS/MS analysis; type: ADME, cell-based, Canis lupus familiaris, Hepatocyte
Summary of the method: (§2)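 Mouse, rat, dog, monkey and human hepatocytes (trypan blue viability checked) at 1.0×10^6 cells/ml in Krebs-Henseleit buffer were incubated with 25 µM compound, in duplicate. Conditions were 37°C, 95/5 O2/CO2, orbital shaking, 3 h. 7-Ethoxycoumarin and 7-hydroxycoumarin (100 µM) served as positive controls, with a cell-free negative control. Reactions were quenched with ice-cold acetonitrile, then sonicated and centrifuged; supernatants were analysed by LC/MS/MS.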

Liver microsome [3] = assay: Drug metabolism in rat liver microsomes at 100 uM after 1 hr in presence of NADPH; type: ADME
Summary of the method: (§3)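 Liver microsomes (1 mg/ml protein) in 100 mM phosphate buffer with 100 µM test compound. Reaction started by adding NADPH (1 mM), then run at 37°C for 1 h in a shaking water bath, in duplicate. Controls lacked microsomal protein or NADPH; 7-ethoxycoumarin (100 µM) was the positive control. Metabolites identified by LC/MS/MS.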

Liver microsome [4] = assay: Drug metabolism in rat liver microsomes assessed as DPH-124921 metabolite level at 100 uM after 1 hr in presence of NADPH; type: ADME; summary of the method: as §3
Liver microsome [5] = assay: Drug metabolism in dog liver microsomes assessed as DPH-124921 metabolite level at 100 uM after 1 hr in presence of NADPH; type: ADME, Canis lupus familiaris
Summary of the method: (§4)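 Mouse, rat, dog, monkey and human liver microsomes (1 mg/ml protein) were incubated with 100 µM compound in 100 mM phosphate buffer. Reactions were started with 1 mM NADPH and run 1 h at 37°C in duplicate. Controls lacked protein or NADPH, plus a 7-ethoxycoumarin (100 µM) positive control. Metabolites were identified by LC/MS/MS.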

[6] = Drug metabolism in cynomolgus monkey liver microsomes assessed as DPH-124921 metabolite level at 100 uM after 1 hr in presence of NADPH; type: ADME, Macaca fascicularis; summary of the method: as §4
Liver microsome [7] = assay: Drug metabolism in human liver microsomes assessed as DPH-124921 metabolite level at 100 uM after 1 hr in presence of NADPH; type: ADME; summary of the method: as §3
Liver microsome [8] = assay: Drug metabolism in rat liver microsomes assessed as BMS-572273 metabolite level at 100 uM after 1 hr in presence of NADPH; type: ADME; summary of the method: as §3
Liver microsome [9] = assay: Drug metabolism in dog liver microsomes assessed as BMS-572273 metabolite level at 100 uM after 1 hr in presence of NADPH; type: ADME, Canis lupus familiaris; summary of the method: as §4
[10] = Drug metabolism in cynomolgus monkey liver microsomes assessed as BMS-572273 metabolite level at 100 uM after 1 hr in presence of NADPH; type: ADME, Macaca fascicularis; summary of the method: as §4
Hepatocyte = assay: Detection of compound level in mouse hepatocytes treated with 25 uM of BMS-562086 after 3 hrs by LC-MS/MS analysis; type: ADME, cell-based; summary of the method: as §2
[11] = Detection of compound level in beagle dog hepatocytes treated with 25 uM of BMS-562086 after 3 hrs by LC-MS/MS analysis; type: ADME, cell-based, Canis lupus familiaris, Hepatocyte; summary of the method: as §2
[12] = Detection of compound level in cynomolgus monkey cryopreserved hepatocytes treated with 25 uM of BMS-562086 after 3 hrs by LC-MS/MS analysis; type: ADME, cell-based, Macaca fascicularis, Hepatocyte; summary of the method: as §2
[13] = Retention time of the compound by HPLC method; type: physicochemical
[14] = Drug metabolism in rat hepatocytes at 25 uM after 3 hrs by LC-MS/MS analysis; type: ADME, cell-based, Hepatocyte; summary of the method: as §1
[15] = Drug metabolism in beagle dog hepatocytes assessed as DPH-123554 metabolite level at 25 uM after 3 hrs by LC-MS/MS analysis; type: ADME, cell-based, Canis lupus familiaris, Hepatocyte; summary of the method: as §2
[16] = Detection of compound level in cynomolgus monkey liver microsomes treated with 100 uM of BMS-562086 after 1 hr by LC-MS/MS analysis
[17] = Drug metabolism in bile duct-cannulated Sprague-Dawley rat bile assessed as BMS-572273 metabolite level at 30 mg/kg, po after 12 hrs by LC-MS/MS analysis; type: ADME, organism-based; parameters: dose 30 mg/kg, route oral; conditions: in vivo
Summary of the method: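 Male bile-duct-cannulated Sprague-Dawley rats (n=3), fasted overnight, received 30 mg/kg by gavage in 0.5% methylcellulose. Urine and bile were collected 0-12 h and pooled by equal percentage weight across animals, then centrifuged. Supernatants were profiled by LC/MS/MS. Bile was also treated with β-glucuronidase in pH 4.8 acetate buffer, 37°C, 16 h.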

[18] = AUC (infinity) in Sprague-Dawley rat at 5 mg/kg, po; type: ADME, organism-based; parameters: time infinity, dose 5 mg/kg, route oral; conditions: plasma
Summary of the method: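 Male Sprague-Dawley rats (n=3 per route, 0.34-0.35 kg, cannulated), fasted ~18 h pre-dose and 4 h post-dose. Dosing was 1 mg/kg IV bolus in 20% ethanol/saline via the jugular cannula, or 5 mg/kg oral gavage in 0.5% aqueous methylcellulose. Jugular blood was sampled 0-96 h. Plasma was assayed by validated LC/MS/MS (LLOQ 1.00 ng/ml), and AUC(INF) was derived by noncompartmental mixed log-linear trapezoidal analysis.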

Canis familiaris = assay: Terminal volume of distribution in beagle dog at 1 mg/kg, iv; type: ADME, organism-based, Canis lupus familiaris; parameters: dose 1 mg/kg, route intravenous; conditions: in vivo
Summary of the method: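 Male beagles (n=3, 10.1-12.7 kg), fasted ~15 h pre- and 4 h post-dose, given a 1 mg/kg IV bolus via saphenous vein catheter in N,N-dimethylacetamide:propylene glycol:water (1:7:2). Plasma drawn 0-96 h and assayed by LC/MS/MS. Noncompartmental analysis; Vz = CLp (dose/AUC(INF)) divided by elimination rate constant.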

[19] = Tmax in chimpanzee at 1 mg/kg, po; type: ADME, organism-based, Pan troglodytes; parameters: dose 1 mg/kg, route oral; conditions: in vivo
Summary of the method: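 Two male chimpanzees (58 and 72 kg), fasted overnight, dosed orally at 1 mg/kg as a suspension in 0.5% aqueous methylcellulose/Tang orange juice with 1% Tween 80 (1:1). Plasma sampled 0-96 h, parent measured by validated LC/MS/MS. Tmax taken from observed data by noncompartmental analysis; reported as median (min, max).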

Serum = assay: Metabolic stability in rat serum after 3 hrs by equilibrium dialysis; type: ADME, cell-free
Summary of the method: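 Stability assessed in the serum samples from the equilibrium-dialysis setup: compound at final 12.8, 25.6 and 38.5 µM, dialysed against 134 mM phosphate buffer, pH 7.4, at 37°C with rotation at 20 rpm. Samples monitored for degradants over the 3-h incubation.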

[20] = Drug metabolism in cynomolgus monkey cryopreserved hepatocytes assessed as […] at 25 uM after 3 hrs by HPLC analysis; type: ADME, cell-based, Macaca fascicularis, Hepatocyte
[21] = Drug metabolism in human cryopreserved hepatocytes assessed as […] at 25 uM after 3 hrs by HPLC analysis; type: ADME, cell-based, Hepatocyte
[22] = Drug metabolism in cynomolgus monkey cryopreserved hepatocytes assessed as 7-hydroxycoumarin formation at 25 uM after 3 hrs by HPLC analysis; type: ADME, cell-based, Macaca fascicularis, Hepatocyte
[23] = Drug metabolism in beagle dog hepatocytes assessed as decrease of compound level at 25 uM after 3 hrs by HPLC analysis; type: ADME, cell-based, Canis lupus familiaris, Hepatocyte; conditions: read-out: Drug metabolism; summary of the method: as §2

| Drug metabolism [1] | Drug metabolism [2] | Drug metabolism (Liver microsome [3]) | Drug metabolism (Liver microsome [4]) | Drug metabolism (Liver microsome [5]) | Drug metabolism [6] | Drug metabolism (Liver microsome [7]) | Drug metabolism (Liver microsome [8]) | Drug metabolism (Liver microsome [9]) | Drug metabolism [10] | Drug metabolism (Hepatocyte) | Drug metabolism [11] | Drug metabolism [12] | Retention_time [13] [min] | Drug metabolism [14] | Drug metabolism [15] | Drug metabolism [16] | SMILES | other results |
| --- | --- | --- | --- | --- | --- | --- | --- | --- | --- | --- | --- | --- | --- | --- | --- | --- | --- | --- |
| metabolite_detected | metabolite_detected | metabolite_detected | metabolite_detected | metabolite_detected | metabolite_detected | metabolite_detected | metabolite_detected | metabolite_detected | metabolite_detected | metabolite_detected | metabolite_detected | metabolite_detected | 28.5 | metabolite_detected | metabolite_detected | metabolite_detected | COc1ccc(-c2c(C)nn3c(N)nc(C)nc23)c(C)n1 | – |
| metabolite_detected | metabolite_detected | metabolite_detected | metabolite_detected | metabolite_detected | metabolite_detected | metabolite_detected | metabolite_detected | metabolite_detected | metabolite_detected | metabolite_detected | metabolite_detected | metabolite_detected | 25.6 | metabolite_detected | metabolite_detected | metabolite_detected | COc1ccc(-c2c(C)nn3c(O)nc(C)nc23)c(C)n1 | Drug metabolism [17]: metabolite_detected |
| metabolite_detected | metabolite_detected | metabolite_detected | metabolite_detected | metabolite_detected | metabolite_detected | metabolite_detected | metabolite_detected | metabolite_detected | metabolite_detected | metabolite_detected | metabolite_detected | metabolite_detected | 32.1 | metabolite_detected | metabolite_detected | metabolite_detected | CC[C@@H](C)Nc1nc(C)nc2c(-c3ccc(O)nc3C)c(C)nn12 | – |
| metabolite_detected | metabolite_detected | metabolite_detected | metabolite_detected | metabolite_detected | metabolite_detected | metabolite_detected | metabolite_detected | metabolite_detected | metabolite_detected | metabolite_detected | metabolite_detected | metabolite_detected | 52.2 | metabolite_detected | metabolite_detected | metabolite_detected | CC[C@@H](C)Nc1nc(C)nc2c(-c3ccc(OC)nc3C)c(C)nn12 [PEXACERFONT] | AUC(0-inf) [18]: 5.82 µM·h; Vz (Canis familiaris): 28.2 L/kg; Tmax [19]: 2 h; Stability (Serum): Stable; Drug metabolism [20]: metabolite_detected; Drug metabolism [21]: metabolite_detected; Drug metabolism [22]: metabolite_detected; metabolised at 3 h, 25 µM [23]: 61% |
